According to ChEMBL document CHEMBL3352796, “Enantioselective Synthesis and Profiling of Two Novel Diazabicyclooctanone β-Lactamase Inhibitors” (ACS Med Chem Lett, 2014):

How the values were obtained:
[1] = Hydrolytic solution stability in pH 7.4 aqueous phosphate buffer at 70 degC by HPLC-UV method; format: physicochemical
In short: (§1)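 Compound held in aqueous phosphate buffer, pH 7.4, at 37 °C or 70 °C. Hydrolytic stability is reported as half-life in hours.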

[2] = Hydrolytic solution stability in pH 7.4 aqueous phosphate buffer at 37 degC by HPLC-UV method; format: physicochemical; in short: as §1
Klebsiella pneumoniae [3] = test: Inhibition of Klebsiella pneumoniae OXA-48 pre-incubated with enzyme for 5 mins before nitrocefin substrate addition by colorimetric assay
[4] = Inhibition of Pseudomonas aeruginosa AmpC pre-incubated with enzyme for 5 mins before nitrocefin substrate addition by colorimetric assay
Klebsiella pneumoniae [5] = test: Inhibition of Klebsiella pneumoniae CTX-M-15 pre-incubated with enzyme for 5 mins before nitrocefin substrate addition by colorimetric assay
[6] = Inhibition of Enterobacter cloacae KPC-2 pre-incubated with enzyme for 5 mins before nitrocefin substrate addition by colorimetric assay

SMILES: NC(=O)[C@@H]1[C@@H]2C[C@@H]2[C@@H]2CN1C(=O)N2OS(=O)(=O)[O-].[Na+]
- half-life [1]: 8.2 h
- half-life [2]: 112 h
- IC50 (Klebsiella pneumoniae [3]): 1.3 µM
- IC50 [4]: 4.5 µM
- IC50 (Klebsiella pneumoniae [5]): 0.14 µM
- IC50 [6]: 0.85 µM

SMILES: NC(=O)[C@@H]1[C@H]2C[C@H]2[C@@H]2CN1C(=O)N2OS(=O)(=O)[O-].[Na+]
- half-life [1]: > 264 h
- IC50 (Klebsiella pneumoniae [3]): 28 µM
- IC50 [4]: 2 µM
- IC50 (Klebsiella pneumoniae [5]): 0.48 µM
- IC50 [6]: 6.7 µM

SMILES: C[C@]1(Cn2ccnn2)[C@H](C(=O)O)N2C(=O)C[C@H]2S1(=O)=O [TAZOBACTAM]
- half-life [1]: 7.7 h
- IC50 (Klebsiella pneumoniae [3]): 3.6 µM
- IC50 [4]: 3.4 µM
- IC50 (Klebsiella pneumoniae [5]): < 0.007 µM
- IC50 [6]: 39 µM
